From ChEMBL document CHEMBL3739406, “Trisubstituted Thieno[3,2-b]pyrrole 5-Carboxamides as Potent Inhibitors of Alphaviruses” (J Med Chem, 2015) come the findings set out here.

Molecules are shown by their SMILES. pEC50: −log10 of the molar value.

The test system of series [1] is Chikungunya virus. Description: Antiviral activity against Chikungunya virus infected in HEK293T cells assessed as reduction of infectivity measured at 24 hrs postinfection by gaussia luciferase reporter gene assay. Conditions: HEK-293T. Format: functional, cell-based. (In general: A reporter such as luciferase makes a cellular process visible.)
Series [2] can be described thus: Cytotoxicity against HEK293T cells assessed as reduction in cell viability after 24 hrs by cell titer-glo luminescent cell viability assay. It is filed as cell-based, HEK-293T. As to conditions: human. The method, boiled down:
(§1)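 HEK 293T cells, 3 × 10⁴/well, seeded overnight, then exposed 24 h to compound (0.01–100 μM, triplicate) in DMEM pH 6.8 with 10% FBS. Viability read by CellTiter-Glo luminescence. Normalized to untreated (100%) and medium blank (0%); CC50 by five-parameter curve fit.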

The nature of series [3]: Cytotoxicity against HEK293T cells assessed as cell viability at antiviral EC50 after 24 hrs by cell titer-glo luminescent cell viability assay. It is filed as cell-based, HEK-293T. Conditions: human, read-out: Activity. The method, boiled down: as §1
(In general: ATP-based viability assays read luminescence as a measure of living cells.)

A short description of series [4]: Selectivity index, ratio of CC50 for HEK293T cells to EC50 for Chikungunya virus infected in HEK293T cells. As to conditions: human, read-out: Ratio CC50/EC50. It is filed as toxicity, cell-based, HEK-293T.

For the compound `CCCNC(=O)c1cc2sccc2n1Cc1ccc(OC)cc1`, the pEC50 (as a rule, the EC50 on a negative log10 scale, so that one unit is a factor of ten) in series [1] is less than 4.00. The CC50 (usually the concentration at which the toxic effect on the cells reaches its halfway point) at 24 h in series [2] is greater than 100 µM. For the same compound, the viability at 24 h in series [3] was greater than 80%.
Regarding `CCCNCc1cc2c(cc(C(=O)N3CCC(C(=O)NCCC)CC3)n2Cc2ccc(OC)cc2)s1`, the pEC50 in series [1] is 4.40. Further, the selectivity ratio in series [4] is greater than 2.5. Moreover, in series [2], the CC50 at 24 h was greater than 100 µM. Moreover, in series [3], the viability at 24 h was greater than 80%.
Taken in the same sequence, the figures for `COc1ccc(Cn2c(C(=O)N3CCNCC3)cc3sccc32)cc1` were 4.49, greater than 3.1, greater than 100 µM and greater than 80%.
The matching figures for `CCCNCc1c(C(=O)N2CCC(C(=O)NCCC)CC2)n(Cc2ccc(OC)cc2)c2ccsc12`: 4.56, greater than 3.6, greater than 100 µM and greater than 80%.
The matching figures for `COc1ccc(Cn2c(C(=O)N3CCC(C(=O)NCCC(C)C)CC3)cc3sccc32)cc1`: 4.96, 2.8, 30.9 µM and greater than 80%.
For the compound `COc1ccc(Cn2c(C(=O)N3CCN(Cc4ccccc4)CC3)cc3sccc32)cc1`, in series [1], the pEC50 is 4.38. The selectivity ratio in series [4] was greater than 2.4. The CC50 at 24 h in series [2] was greater than 100 µM. For the same compound, in series [3], the viability at 24 h is greater than 80%.
Taken in the same sequence, the figures for `COc1ccc(Cn2c(C(=O)N3CCC(C(=O)NC(C)c4ccccc4)CC3)cc3sccc32)cc1` (stereo not drawn) were 4.89, greater than 7.7, greater than 100 µM and greater than 80%.
Turning to `COc1ccc(Cn2c(C(=O)N3CCC(C(=O)NCc4cccc(Br)c4)CC3)cc3sccc32)cc1`, the pEC50 in series [1] is 4.96. In series [4], the selectivity ratio was greater than 9.2. Moreover, the CC50 at 24 h in series [2] was greater than 100 µM. Further, the viability at 24 h in series [3] was greater than 80%.
The matching figures for `CCCNC(=O)C1CCN(C(=O)c2c(CNC(C)c3ccccc3)c3sccc3n2Cc2ccc(OC)cc2)CC1` (stereo not drawn): 4.92, 4.8, 57.5 µM and greater than 80%.
Take `CCCNC(=O)C1CCN(C(=O)c2c(CO)c3sccc3n2Cc2ccc(OC)cc2)CC1`: the negative-log EC50 (pEC50) in series [1] was 4.32. The selectivity ratio in series [4] is greater than 2.1. Also, in series [2], the CC50 at 24 h was greater than 100 µM. The viability at 24 h in series [3] was greater than 80%.
The matching figures for `COc1ccc(Cn2c(C(=O)N3CCC(C(=O)NCc4ccccc4)CC3)cc3sccc32)cc1`: 4.91, greater than 8.1, greater than 100 µM and greater than 80%.
The matching figures for `COc1ccc(Cn2c(C(=O)N3CCC(C(=O)NCCc4ccccc4)CC3)cc3sccc32)cc1`: 4.95, greater than 9, greater than 100 µM and greater than 80%.
As for `COc1ccc(Cn2c(C(=O)N3CCN(Cc4ccccc4)CC3)cc3sc(COCc4ccccc4)cc32)cc1`, in series [1], the negative-log EC50 (pEC50) is less than 4.00. In addition, in series [2], the CC50 at 24 h was greater than 100 µM. Also, the viability at 24 h in series [3] was greater than 80%.
As to `CCCNC(=O)C1CCN(C(=O)c2cc3sc(C(=O)c4ccccc4)cc3n2Cc2ccc(OC)cc2)CC1`, the pEC50 in series [1] is less than 4.00. In series [2], the CC50 at 24 h was greater than 100 µM. For the same compound, in series [3], the viability at 24 h is greater than 80%.
With `CCOC(=O)c1cc2sccc2n1Cc1ccc(OC)cc1`, the negative logarithm of the EC50 (pEC50) in series [1] was less than 4.00. For the same compound, the CC50 at 24 h in series [2] was greater than 100 µM. The viability at 24 h in series [3] was greater than 80%.
Regarding `COc1ccc(Cn2c(C(=O)N3CCN(Cc4ccccc4)CC3)cc3sc(-c4ccccc4)cc32)cc1`, the pEC50 in series [1] was 4.37. Also, the selectivity ratio in series [4] is greater than 2.4. In addition, the CC50 at 24 h in series [2] is greater than 100 µM. Also, the viability at 24 h in series [3] is greater than 80%.
Taken in the same sequence, the figures for `CCCNC(=O)C1CCN(C(=O)c2c(CNCc3ccccc3)c3sccc3n2Cc2ccc(OC)cc2)CC1` were 4.81, 5, 77.6 µM and greater than 80%.
As for `COc1ccc(Cn2c(C(=O)NCc3ccccc3)cc3sccc32)cc1`, the pEC50 in series [1] is less than 4.00. For the same compound, in series [2], the cytotoxic concentration (CC50) at 24 h is greater than 100 µM. Besides, in series [3], the viability at 24 h was greater than 80%.
Taken in the same sequence, the figures for `COc1ccc(Cn2c(C(=O)N3CCN(Cc4ccccc4)CC3)cc3sc(C(=O)c4ccccc4)cc32)cc1` were less than 4.00, greater than 100 µM and greater than 80%.
`COc1ccc(Cn2c(C(=O)N3CCCC3)cc3sccc32)cc1`: the pEC50 in series [1] is 4.45. Besides, the selectivity ratio in series [4] was greater than 2.8. The CC50 at 24 h in series [2] is greater than 100 µM. Also, the viability at 24 h in series [3] is greater than 80%.
The matching figures for `CCOC(=O)C1CCN(C(=O)c2cc3sccc3n2Cc2ccc(OC)cc2)CC1`: 4.88, 3, 39 µM and greater than 80%.
The matching figures for `CCCNC(=O)C1CCN(C(=O)c2cc3sc(C(C)=O)cc3n2Cc2ccc(OC)cc2)CC1`: 4.68, greater than 4.8, greater than 100 µM and greater than 80%.
Taken in the same sequence, the figures for `CCCCC(=O)C1CCN(C(=O)c2cc3sccc3n2Cc2ccc(OC)cc2)CC1` were 4.88, 2.9, 38.9 µM and greater than 80%.
In the case of `CCN(CC)C(=O)c1cc2sccc2n1Cc1ccc(OC)cc1`, the pEC50 in series [1] is 4.30. In addition, the selectivity ratio in series [4] was greater than 2. Besides, in series [2], the CC50 at 24 h was greater than 100 µM. Also, the viability at 24 h in series [3] is greater than 80%.
As for `COc1ccc(Cn2c(C(=O)N3CCC(C(=O)O)CC3)cc3sccc32)cc1`, the pEC50 in series [1] is less than 4.00. Moreover, the CC50 at 24 h in series [2] was greater than 100 µM. In addition, the viability at 24 h in series [3] was greater than 80%.
As to `COc1ccc(Cn2c(C(=O)N3CCC(C(N)=O)CC3)cc3sccc32)cc1`, the pEC50 in series [1] is 4.15. In series [4], the selectivity ratio is greater than 1.4. In addition, the CC50 at 24 h in series [2] was greater than 100 µM. For the same compound, in series [3], the viability at 24 h was greater than 80%.
The matching figures for `COc1ccc(Cn2c(C(=O)N3CCC(C(=O)NCC4CC4)CC3)cc3sccc32)cc1`: 4.98, 2.4, 24.6 µM and greater than 80%.
The matching figures for `COc1ccc(Cn2c(C(=O)N3CCOCC3)cc3sccc32)cc1`: 4.10, greater than 1.3, greater than 100 µM and greater than 80%.
The matching figures for `COc1ccc(Cn2c(C(=O)N3CCCCC3)cc3sccc32)cc1`: 4.30, greater than 2, greater than 100 µM and greater than 80%.
For `COc1ccc(Cn2c(C(=O)NC(C)c3ccccc3)cc3sccc32)cc1` (stereo not drawn), the pEC50 in series [1] is less than 4.00. Moreover, in series [2], the CC50 at 24 h is greater than 100 µM. Further, in series [3], the viability at 24 h was greater than 80%.
Taken in the same sequence, the figures for `COc1ccc(Cn2c(C(=O)O)cc3sccc32)cc1` were less than 4.00, greater than 100 µM and greater than 80%.
Taken in the same sequence, the figures for `COc1ccc(Cn2c(C(=O)N3CCN(Cc4ccccc4)CC3)c(COCc3ccccc3)c3sccc32)cc1` were less than 4.00, greater than 100 µM and greater than 80%.
